# Results reported in ChEMBL document CHEMBL1130136, “Novel biological response modifiers: phthalimides with tumor necrosis factor-alpha production-regulating activity” (J Med Chem, 1997).
# Assays:
# [1] = tested on: HL-60; experiment: Tumor necrosis factor-alpha production in human leukemia cell line (HL-60) stimulated with 10 nM 12-O-tetradecanoylphorbol 13-acetate (TPA) at 30 uMolar.; assay type: functional
# Method in brief: (§1)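 HL-60 cells at 5 × 10⁵/mL in RPMI1640 + 10% FBS were co-treated with 30 μM test compound and either 10 nM TPA or 50 nM OA for 16 h at 37 °C. Culture-medium TNF-α was measured by ELISA and expressed as % of inducer-alone control. Cell counts were taken at harvest. Assays were run in duplicate or triplicate (mean taken), at least three times.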
# [2] = tested on: HL-60; experiment: Tumor necrosis factor-alpha production in human leukemia cell line (HL-60) stimulated with 50 nM okadaic acid (OA), at 30 uMolar.; assay type: functional; method in brief: as §1
# [3] = tested on: WI-38; experiment: The cytotoxicity of the compounds assessed using human embryonic lung fibroblast WI-38 cells at (148 micro M); assay type: functional, cell-based
# Method in brief: (§2)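 WI-38 human embryonic lung fibroblasts (5 × 10³ cells/well) in RPMI1640 + 10% FCS were exposed to graded concentrations of compound for 48 h at 37 °C. Viability was read by WST-1 with 1-methoxy PMS (2 h, 37 °C; absorbance at 450 nm). IC50 was reported in μg/mL, with the μM equivalent in parentheses.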
# [4] = tested on: HL-60; experiment: Amount of tumor necrosis factor-alpha produced by human leukemia cell line (HL-60) stimulated with 10 nM12-O-tetradecanoylphorbol 13-acetate (TPA) at 0.3 uM, measured by ELISA; assay type: functional
# Method in brief: (§3)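 HL-60 cells (2.5 × 10⁵ in 0.5 mL, i.e. 5 × 10⁵/mL), growing exponentially in RPMI1640 + 10% FBS, were exposed to 10 nM TPA or 50 nM OA together with 0.3 μM test compound for 16 h at 37 °C. Secreted TNF-α was quantified by ELISA and expressed as % of inducer-alone production. Each run was done in duplicate or triplicate (mean taken) and repeated at least three times.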
# [5] = tested on: HL-60; experiment: Inhibition of 50 nM okadaic acid induced tumor necrosis factor-alpha production in human leukemia cell line (HL-60) by 0.3 uM.; assay type: functional; method in brief: as §3
# [6] = tested on: WI-38; experiment: The cytotoxicity of the compounds assessed using human embryonic lung fibroblast WI-38 cells at (40 micro M); assay type: functional, cell-based; method in brief: as §2
# [7] = tested on: WI-38; experiment: In vitro cytotoxicity against human embryonic lung fibroblast WI-38 cells.; assay type: functional, cell-based; method in brief: as §2
# [8] = tested on: WI-38; experiment: The cytotoxicity of the compounds assessed using human embryonic lung fibroblast WI-38 cells at (39 micro M); assay type: functional, cell-based; method in brief: as §2
# [9] = tested on: WI-38; experiment: The cytotoxicity of the compounds assessed using human embryonic lung fibroblast WI-38 cells at (99 micro M); assay type: functional, cell-based; method in brief: as §2
# [10] = tested on: WI-38; experiment: The cytotoxicity of the compounds assessed using human embryonic lung fibroblast WI-38 cells at (2.6 micro M).; assay type: functional, cell-based; method in brief: as §2
# [11] = tested on: WI-38; experiment: The cytotoxicity of the compounds assessed using human embryonic lung fibroblast WI-38 cells at (95 micro M); assay type: functional, cell-based; method in brief: as §2
# [12] = tested on: HL-60; experiment: Amount of tumor necrosis factor-alpha produced in human leukemia cell line (HL-60) stimulated with 10 nM12-O-tetradecanoylphorbol 13-acetate (TPA) at 0.3 micro M, measured by ELISA.; assay type: functional; method in brief: as §3
# [13] = tested on: WI-38; experiment: The cytotoxicity of the compounds assessed using human embryonic lung fibroblast WI-38 cells at (2.3 micro M); assay type: functional, cell-based; method in brief: as §2
# [14] = tested on: HL-60; experiment: Amount of tumor necrosis factor-alpha produced by human leukemia cell line (HL-60) stimulated with 50 nM okadaic acid (OA), at 0.3 uM, measured by ELISA.; assay type: functional; method in brief: as §3
# [15] = tested on: WI-38; experiment: The cytotoxicity of the compounds assessed using human embryonic lung fibroblast WI-38 cells at (8 micro M); assay type: functional, cell-based; method in brief: as §2
# [16] = tested on: WI-38; experiment: The cytotoxicity of the compounds assessed using human embryonic lung fibroblast WI-38 cells at (136 micro M); assay type: functional, cell-based; method in brief: as §2
# [17] = tested on: WI-38; experiment: The cytotoxicity of the compounds assessed using human embryonic lung fibroblast WI-38 cells at (25 micro M); assay type: functional, cell-based; method in brief: as §2
# [18] = tested on: WI-38; experiment: The cytotoxicity of the compounds assessed using human embryonic lung fibroblast WI-38 cells at (121 micro M); assay type: functional, cell-based; method in brief: as §2
# [19] = tested on: WI-38; experiment: The cytotoxicity of the compounds assessed using human embryonic lung fibroblast WI-38 cells at (20 micro M); assay type: functional, cell-based; method in brief: as §2
SMILES,Amount of TNF-alpha [1] [%],Amount of TNF-alpha [2] [%],Amount of TNF-alpha [4] [%],Amount of TNF-alpha [5] [%],IC50 [7] [µg/mL],also measured
CC(C)c1cccc(C(C)C)c1N1Cc2ccccc2C1=O,214,40,,,,IC50 [3]: 43.1 µg/mL
C[C@H](c1ccccc1)N1C(=O)c2c(F)c(F)c(F)c(F)c2C1=O,,,97,2,,IC50 [6]: 12.8 µg/mL
C[C@H](C1CCCCC1)N1C(=O)c2c(F)c(F)c(F)c(F)c2C1=O,,,98,10,> 100,
CC(C)c1cccc(C(C)C)c1N1C(=O)c2ccc(O)cc2C1=O,153,7,,,,IC50 [8]: 12.7 µg/mL
CC(C)c1cccc(C(C)C)c1N1C(=O)Cc2ccccc2C1=O,268,50,,,> 100,
CC[C@@H](c1ccccc1)N1C(=O)c2c(F)c(F)c(F)c(F)c2C1=O,,,235,87,,
O=C1c2c(F)c(F)c(F)c(F)c2C(=O)N1[C@H]1CCc2ccccc21,,,392,98,> 100,
CC(C)c1ccccc1N1C(=O)c2ccccc2C1=O,158,105,,,> 100,
CCCCCc1ccccc1N1C(=O)c2ccccc2C1=O,151,35,,,> 100,
C[C@@H](c1ccc(N)cc1)N1C(=O)c2c(F)c(F)c(F)c(F)c2C1=O,,,262,38,,
CC(C)c1ccc(N2C(=O)c3ccccc3C2=O)cc1,139,33,,,> 100,
CC(C)c1cccc(C(C)C)c1N1C(=O)c2c(Cl)c(Cl)c(Cl)c(Cl)c2C1=O,250,19,,,> 100,
COc1ccccc1N1C(=O)c2ccccc2C1=O,95,21,,,> 100,
CC/N=C1\c2ccccc2C(=O)N1c1c(C(C)C)cccc1C(C)C,138,75,,,,
CCc1cccc(C)c1N1C(=O)c2ccccc2C1=O,188,82,,,,IC50 [9]: 26.2 µg/mL
O=C1c2c(F)c(F)c(F)c(F)c2C(=O)N1C1Cc2ccccc2C1,,,104,43,,IC50 [10]: 0.9 µg/mL
CC(C)c1cccc(C(C)C)c1N1C(=O)c2ccccc2C1=S,1252,0,,,,IC50 [11]: 30.8 µg/mL
CC(C)c1cccc(C(C)C)c1N1C(=O)c2c(F)c(F)c(F)c(F)c2C1=O,,,,,,Amount of TNF-alpha [12]: 375%; IC50 [13]: 0.9 µg/mL; Amount of TNF-alpha [14]: 0%
C[C@@H](c1cccc2ccccc12)N1C(=O)c2c(F)c(F)c(F)c(F)c2C1=O,,,101,101,,IC50 [15]: 2.8 µg/mL
C[C@H](c1cccc2ccccc12)N1C(=O)c2c(F)c(F)c(F)c(F)c2C1=O,,,100,2,,IC50 [15]: 2.8 µg/mL
C[C@@H](C1CCCCC1)N1C(=O)c2c(F)c(F)c(F)c(F)c2C1=O,,,124,65,> 100,

SMILES,Amount of TNF-alpha [1] [%],Amount of TNF-alpha [2] [%],Amount of TNF-alpha [4] [%],Amount of TNF-alpha [5] [%],IC50 [7] [µg/mL],also measured
C/N=C1\c2ccccc2C(=O)N1c1c(C(C)C)cccc1C(C)C,134,37,,,,
CCc1cccc(CC)c1N1C(=O)c2ccccc2C1=O,453,53,,,,IC50 [16]: 38 µg/mL
CC(C)c1cccc(C(C)C)c1N1C(=O)c2cccc(O)c2C1=O,239,64,,,> 100,
CC(C)c1cccc(C(C)C)c1N1C(=O)c2ccccc2C1=O,602,21,,,> 100,
Cc1cccc(C)c1N1C(=O)c2ccccc2C1=O,161,40,,,> 100,
CC(C)c1cccc(C(C)C)c1N1C(=O)c2cc3ccccc3cc2C1=O,144,48,,,> 100,
Cc1ccccc1N1C(=O)c2ccccc2C1=O,100,68,,,> 100,
CC(C)c1cccc(C(C)C)c1N1C(=O)c2cccc(N)c2C1=O,248,21,,,,IC50 [17]: 8.1 µg/mL
CC(C)c1cccc(C(C)C)c1N1C(=O)c2ccc([N+](=O)[O-])cc2C1=O,683,54,,,,IC50 [18]: 42.7 µg/mL
Cc1cc(C)cc(N2C(=O)c3ccccc3C2=O)c1,136,89,,,> 100,
CC(C)c1cccc(C(C)C)c1N1C(=O)c2c(Br)c(Br)c(Br)c(Br)c2C1=O,235,3,,,,
C[C@@H](c1ccc([N+](=O)[O-])cc1)N1C(=O)c2c(F)c(F)c(F)c(F)c2C1=O,,,268,32,,
C[C@H](c1ccc(N)cc1)N1C(=O)c2c(F)c(F)c(F)c(F)c2C1=O,,,241,27,,
CCc1cccc(C(C)C)c1N1C(=O)c2ccccc2C1=O,255,26,,,,IC50 [19]: 6 µg/mL
CC[C@H](c1ccccc1)N1C(=O)c2c(F)c(F)c(F)c(F)c2C1=O,,,111,67,,
CC(C)c1cccc(N2C(=O)c3ccccc3C2=O)c1,158,105,,,> 100,
O=C1c2ccccc2C(=O)N1c1ccccc1-c1ccccc1,262,40,,,> 100,
C[C@H](c1ccc([N+](=O)[O-])cc1)N1C(=O)c2c(F)c(F)c(F)c(F)c2C1=O,,,239,27,,
O=C1c2ccccc2C(=O)N1c1ccccc1[N+](=O)[O-],89,53,,,> 100,
CC(=O)Nc1ccc([C@@H](C)N2C(=O)c3c(F)c(F)c(F)c(F)c3C2=O)cc1,,,220,55,,
O=C1c2ccccc2C(=O)N1c1ccccc1 [N-PHENYL-PHTHALIMIDE],100,61,,,> 100,
